For experiment [1], the target named is T1, Protein arginine N-methyltransferase 1 (Homo sapiens, UniProt Q99873). Description: Displacement of [3H]-SAM from recombinant His6-tagged PRMT1 (unknown origin) expressed in Escherichia coli BL21(DE3) at 10 uM incubated for 5 mins prior to H4(1 to 20)-BTN peptide addition measured after 8 mins by scintillation proximity assay. A digest of the protocol:
(§1)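 His6-PRMT1 (0.02 µM) was purified from E. coli BL21(DE3) on Ni-NTA. It was preincubated 5 min with compound (10, 30 or 90 µM) and [3H]SAM (0.5 µM) in 50 mM HEPES pH 8.0, 1 mM EDTA, 50 mM NaCl, 0.5 mM DTT at ~25 °C. Biotinylated H4(1–20) peptide (1 µM) was added and the reaction run 8 min. It was quenched with isopropanol and read with streptavidin SPA beads. % inhibition was taken against water (full activity) and no-peptide blanks.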
Target sequence in this assay (Q99873 whole entry, looked up): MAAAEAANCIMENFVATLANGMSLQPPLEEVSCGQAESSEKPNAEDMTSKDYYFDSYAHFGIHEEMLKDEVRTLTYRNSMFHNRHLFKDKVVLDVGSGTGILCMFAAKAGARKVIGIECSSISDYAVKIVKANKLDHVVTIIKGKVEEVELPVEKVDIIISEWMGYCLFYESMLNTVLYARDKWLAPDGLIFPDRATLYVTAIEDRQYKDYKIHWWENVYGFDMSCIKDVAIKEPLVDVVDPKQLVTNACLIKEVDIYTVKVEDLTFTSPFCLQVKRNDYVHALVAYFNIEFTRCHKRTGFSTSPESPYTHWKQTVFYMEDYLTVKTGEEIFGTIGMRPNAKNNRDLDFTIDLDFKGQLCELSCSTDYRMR

Experiment [2] addresses T1, Protein arginine N-methyltransferase 1. The experiment is described as follows: Displacement of [3H]-SAM from recombinant His6-tagged PRMT1 (unknown origin) expressed in Escherichia coli BL21(DE3) at 90 uM incubated for 5 mins prior to H4(1 to 20)-BTN peptide addition measured after 8 mins by scintillation proximity assay. In short, it runs like this: as §1
Target sequence in this assay (Q99873 whole entry, looked up): as above
For experiment [3] the target is unchanged. Description: Displacement of [3H]-SAM from recombinant His6-tagged PRMT1 (unknown origin) expressed in Escherichia coli BL21(DE3) at 30 uM incubated for 5 mins prior to H4(1 to 20)-BTN peptide addition measured after 8 mins by scintillation proximity assay. A digest of the protocol: as §1
Target sequence in this assay (Q99873 whole entry, looked up): as above
Experiment [4] shares this target. Description: Displacement of [3H]-SAM from recombinant His6-tagged PRMT1 (unknown origin) expressed in Escherichia coli BL21(DE3) incubated for 5 mins prior to H4(1 to 20)-BTN peptide addition measured after 8 mins by scintillation proximity assay. In short, it runs like this:
(§2)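 Serial compound dilutions were tested in the same SPA format (His-tagged enzyme purified from E. coli BL21(DE3), 5 min preincubation, H4(1–20)-biotin substrate, 8 min reaction, ~25 °C, HEPES pH 8.0 buffer). [3H]SAM and peptide were set near their predetermined Km values for each enzyme. Remaining activity was fitted to a Hill-modified IC50 equation, giving IC50 and Hill coefficient.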
Target sequence in this assay (Q99873 whole entry): as the sequence (Q99873 whole entry, looked up) above

The target in experiment [5] is T2, Histone-arginine methyltransferase CARM1 (Homo sapiens, UniProt Q86X55).
T2 sequence (Q86X55 whole entry): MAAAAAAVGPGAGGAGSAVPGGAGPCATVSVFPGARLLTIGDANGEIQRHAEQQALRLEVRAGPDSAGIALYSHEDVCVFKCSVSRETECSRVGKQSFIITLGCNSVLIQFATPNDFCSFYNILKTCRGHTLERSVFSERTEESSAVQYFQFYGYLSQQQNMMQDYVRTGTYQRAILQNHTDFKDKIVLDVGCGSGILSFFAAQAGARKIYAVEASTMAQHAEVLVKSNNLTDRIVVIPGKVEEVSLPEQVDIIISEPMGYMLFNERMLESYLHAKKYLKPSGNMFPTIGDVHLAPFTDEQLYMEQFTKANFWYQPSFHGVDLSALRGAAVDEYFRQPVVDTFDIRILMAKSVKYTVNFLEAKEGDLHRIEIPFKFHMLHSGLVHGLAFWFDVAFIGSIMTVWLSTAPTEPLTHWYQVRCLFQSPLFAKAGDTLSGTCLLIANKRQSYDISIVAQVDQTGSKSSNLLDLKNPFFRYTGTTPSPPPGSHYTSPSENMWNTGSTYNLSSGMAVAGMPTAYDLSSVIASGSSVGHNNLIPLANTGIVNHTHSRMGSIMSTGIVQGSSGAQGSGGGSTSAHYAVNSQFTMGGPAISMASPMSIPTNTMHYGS
Description: Displacement of [3H]-SAM from recombinant GST-tagged CARM1 (unknown origin) expressed in Escherichia coli BL21(DE3) incubated for 5 mins prior to H3.3 protein addition measured after 8 mins by P81 filter paper binding assay.

For experiment [6], the target named is Protein arginine N-methyltransferase 5 (Homo sapiens, UniProt O14744). Description: Displacement of [3H]-SAM from recombinant His6-tagged PRMT5 (unknown origin) expressed in Escherichia coli BL21(DE3) incubated for 5 mins prior to H4(1 to 20)-BTN peptide addition measured after 8 mins by scintillation proximity assay. In short, it runs like this: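 Recombinant His6-PRMT5 was purified on Ni-NTA after IPTG induction in E. coli BL21(DE3). [3H]SAM and H4(1–20)BTN were set near their predetermined Km. Serially diluted compound was preincubated 5 min before peptide addition, reacted 8 min, isopropanol-quenched, and read with streptavidin SPA beads. IC50 and nH came from a Hill fit.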
Protein arginine N-methyltransferase 5, sequence (O14744 whole entry): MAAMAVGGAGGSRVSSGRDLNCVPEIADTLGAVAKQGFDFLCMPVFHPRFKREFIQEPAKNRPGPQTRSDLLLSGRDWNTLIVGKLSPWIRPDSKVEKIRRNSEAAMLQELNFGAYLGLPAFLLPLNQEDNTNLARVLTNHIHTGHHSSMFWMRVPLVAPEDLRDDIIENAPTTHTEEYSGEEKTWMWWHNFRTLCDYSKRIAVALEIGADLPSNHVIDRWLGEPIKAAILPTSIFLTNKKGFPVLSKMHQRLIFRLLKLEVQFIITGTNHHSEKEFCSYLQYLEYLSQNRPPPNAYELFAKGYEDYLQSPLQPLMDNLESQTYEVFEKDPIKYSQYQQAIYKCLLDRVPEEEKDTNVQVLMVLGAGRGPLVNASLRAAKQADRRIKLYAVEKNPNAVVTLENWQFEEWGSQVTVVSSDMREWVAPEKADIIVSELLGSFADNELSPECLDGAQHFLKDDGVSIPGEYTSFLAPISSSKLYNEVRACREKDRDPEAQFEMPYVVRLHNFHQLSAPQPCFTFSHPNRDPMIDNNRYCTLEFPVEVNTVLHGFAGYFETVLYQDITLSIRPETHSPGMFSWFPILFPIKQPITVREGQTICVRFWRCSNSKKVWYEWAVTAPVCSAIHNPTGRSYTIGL

In experiment [7] the target is Protein arginine N-methyltransferase 8 (Homo sapiens, UniProt Q9NR22). Description: Displacement of [3H]-SAM from recombinant His6-tagged PRMT8 (unknown origin) expressed in Escherichia coli BL21(DE3) incubated for 5 mins prior to H4(1 to 20)-BTN peptide addition measured after 8 mins by scintillation proximity assay. In short, it runs like this:
as §2

For experiment [8], the species on record is Homo sapiens. The experiment is described as follows: Selectivity ratio of IC50 for recombinant […] (unknown origin) to IC50 for recombinant His6-tagged PRMT1 (unknown origin).
The species named for experiment [9] is Homo sapiens. The experiment is described as follows: Selectivity ratio of IC50 for recombinant His6-tagged PRMT5 (unknown origin) to IC50 for recombinant His6-tagged PRMT1 (unknown origin).

Experimental findings from ChEMBL document CHEMBL3407369, “Exploration of cyanine compounds as selective inhibitors of protein arginine methyltransferases: synthesis and biological evaluation” (J Med Chem, 2015) are described below.

Active and inactive are the calls of the source. No cut-off for these calls is given here.

Protein arginine N-methyltransferase 8, sequence (Q9NR22 whole entry): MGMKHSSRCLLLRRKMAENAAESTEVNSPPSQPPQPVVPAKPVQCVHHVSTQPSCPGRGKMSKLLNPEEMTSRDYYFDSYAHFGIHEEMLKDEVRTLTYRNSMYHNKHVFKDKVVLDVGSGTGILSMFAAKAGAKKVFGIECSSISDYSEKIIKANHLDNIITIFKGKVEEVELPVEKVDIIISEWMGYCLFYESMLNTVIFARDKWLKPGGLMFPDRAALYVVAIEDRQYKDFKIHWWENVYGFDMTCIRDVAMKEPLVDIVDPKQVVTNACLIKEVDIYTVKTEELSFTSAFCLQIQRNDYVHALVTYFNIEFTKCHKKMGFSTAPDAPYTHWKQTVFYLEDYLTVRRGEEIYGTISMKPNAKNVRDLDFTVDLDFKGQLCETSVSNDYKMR

With `CCCCN1/C(=C/C=C/C2=[N+](CCCC)c3ccccc3C2(C)C)C(C)(C)c2ccccc21`, in experiment [1], the inhibition result was “inactive”. Also, the inhibition in [2] came to 91%; in experiment [3], 48%.

`CCCCN1/C(=C/C(C)=C/c2sc3ccccc3[n+]2CCCC)Sc2ccccc21`: the inhibition in experiment [1] came to 77%.

Take `CCN1/C(=C/C=C/C=C/C2=[N+](CC)c3ccc4ccccc4c3C2(C)C)C(C)(C)c2c1ccc1ccccc21`: the inhibition in [1] is 89%. Besides, the IC50 in experiment [4] turned out to be 3.39 µM.

Take `CCN1/C(=C/C(C)=C/c2sc3c4ccccc4ccc3[n+]2CC)Sc2c1ccc1ccccc21`: in [1], the inhibition was determined as 92%. The half-maximal inhibitory concentration (IC50) in experiment [4] is 2.37 µM.

Turning to `CCCCN1/C(=C/C=C(Br)/C=C/C2=[N+](CCCC)c3ccc(Br)cc3C2(C)C)C(C)(C)c2cc(Br)ccc21`, the inhibition in experiment [1] was 96%. The IC50 in experiment [4] was 3.38 µM; in experiment [5] it was 21.5 µM; in [6], 35.4 µM; in experiment [7] it was 84.9 µM.

With `CC[N+]1=C(/C=C/C=C2/N(C)c3ccccc3C2(C)C)C(C)(C)c2ccccc21`, the inhibition result in [1] is “inactive”. For the same molecule, the values for the inhibition in experiment [2] and in experiment [3] were 41% and 9%, respectively.

For `CCN1/C(=C/C=C/C2=[N+](CC)c3ccc(Cl)cc3C2(C)C)C(C)(C)c2cc(Cl)ccc21`, in experiment [1], the inhibition is 7%.

Consider `CCCCN1/C(=C/C=C/c2sc3ccc(Br)cc3[n+]2CCCC)Sc2ccc(Br)cc21`, for which the inhibition in experiment [1] is 91%. The values for the IC50 in experiment [4], in experiment [5] and in [6] were 2.03 µM, 7.23 µM and 8.36 µM, respectively. Also, the Ratio IC50 in the experiment listed under Homo sapiens [8] and in the experiment filed under Homo sapiens [9] was 3 each time.

In the case of `CN1/C(=C/C=C/C2=[N+](CCC[N+](C)(C)C)c3ccccc3C2(C)C)C(C)(C)c2ccccc21`, the inhibition in [1] was determined as 2%.

Regarding `CN1/C(=C/C=C/C2=[N+](CCC[N+](C)(C)C)c3ccc(S(=O)(=O)[O-])cc3C2(C)C)C(C)(C)c2ccccc21`, the inhibition result in experiment [1] was “inactive”.

Turning to `CCCCN1/C(=C/C=C/C2=[N+](CCCC)c3ccc(Cl)cc3C2(C)C)C(C)(C)c2cc(Cl)ccc21`, the inhibition in experiment [1] came out at 34%.

For `CC1=[N+](CCCc2ccccc2)c2ccccc2C1(C)C`, the inhibition result in [1] and in experiment [3] was “inactive” throughout. Also, the inhibition in experiment [2] stood at 80%.

Turning to `CCCCN1/C(=C\C=C\C2=[N+](CCCC)c3ccc4ccccc4c3C2(C)C)C(C)(C)c2c1ccc1ccccc21`, the IC50 in experiment [4] amounted to 2.56 µM.

As to `CN1/C(=C/C=C/C2=[N+](CCCS(=O)(=O)[O-])c3ccccc3C2(C)C)C(C)(C)c2ccccc21`, the inhibition result in experiment [1] is “inactive”.

Turning to `CCCCN1/C(=C/C(/C=C/c2ccccc2)=C/c2sc3ccccc3[n+]2CCCC)Sc2ccccc21`, the inhibition in [1] stood at 48%.

Consider `CC1(C)C(/C=C/C=C2/N(CCCc3ccccc3)c3ccc(Br)cc3C2(C)C)=[N+](CCCc2ccccc2)c2ccc(Br)cc21`, for which the inhibition in [1] worked out at 101%. In addition, the IC50 in [4] was found to be 1.25 µM.

For the molecule `CCN1/C(=C/C=C/c2sc3cc(Br)ccc3[n+]2CC)Sc2cc(Br)ccc21`, the inhibition in experiment [1] was 88%. Besides, the IC50 in [4] amounted to 6.43 µM.

For the molecule `CCCCN1/C(=C/C=C/C2=[N+](CCCC)c3ccc(Br)cc3C2(C)C)C(C)(C)c2cc(Br)ccc21`, in [1], the inhibition worked out at 48%.

Take `CCCC[N+]1=C(/C=C/C=C2/N(C)c3ccccc3C2(C)C)C(C)(C)c2cc(Br)ccc21`: the inhibition in experiment [1] turned out to be 36%.

For `CC1(C)C(/C=C/C=C2/N(CCCc3ccccc3)c3ccccc3C2(C)C)=[N+](CCCc2ccccc2)c2ccccc21`, the figures for the inhibition in experiment [1], in experiment [2] and in [3] were 41%, 100% and 101%, respectively.

In the case of `CCCCN1/C(=C/C=C/c2sc3cc(Br)ccc3[n+]2CCCC)Sc2cc(Br)ccc21`, the inhibition in experiment [1] came out at 93%. In addition, in experiment [4], the IC50 came out at 2.67 µM.

Take `CC1(C)C(/C=C/C=C/C=C2/N(CCCc3ccccc3)c3ccc4ccccc4c3C2(C)C)=[N+](CCCc2ccccc2)c2ccc3ccccc3c21`: the inhibition in [1] came out at 70.2%. Further, in experiment [4], the IC50 is 5.76 µM.

On to `CCN1/C(=C/C=C/C2=[N+](CC)c3ccc(Br)cc3C2(C)C)C(C)(C)c2cc(Br)ccc21`, for which the inhibition in experiment [1] came to 11%.

Regarding `CN1/C(=C/C=C/C2=[N+](CCCc3ccccc3)c3ccccc3C2(C)C)C(C)(C)c2ccccc21`, the inhibition in experiment [1] was found to be 35%; in [2], 101%; in experiment [3], 96%.

For `CCN1/C(=C/C=C(Cl)/C=C/C2=[N+](CC)c3ccc4ccccc4c3C2(C)C)C(C)(C)c2c1ccc1ccccc21`, in [1], the inhibition is 69%.

Turning to `CCCCN1/C(=C/C=C/c2sc3ccccc3[n+]2CCCC)Sc2ccccc21`, the inhibition in experiment [1] was 79%.

As for `CCCC[N+]1=C(/C=C/C=C2/N(C)c3ccccc3C2(C)C)C(C)(C)c2ccccc21`, the inhibition in [1] came to 8%; in experiment [2], 79%; in experiment [3], 32%.

As to `CC[N+]1=C(C)C(C)(C)c2ccccc21`, the inhibition entry in experiment [1], in experiment [2] and in experiment [3] was “inactive” each time.

As for `CCCCN1/C(=C/C=C/C2=[N+](CCCC)c3ccc4ccccc4c3C2(C)C)C(C)(C)c2c1ccc1ccccc21`, the inhibition in [1] stood at 91%.

On to `CCCCN1/C(=C/C=C/c2sc3c4ccccc4ccc3[n+]2CCCC)Sc2c1ccc1ccccc21`, for which the inhibition in [1] turned out to be 99%. In [4], the IC50 was 4 µM.

For `CCN1/C(=C/C=C/c2sc3c4ccccc4ccc3[n+]2CC)Sc2c1ccc1ccccc21`, in [1], the inhibition is 40%.

Turning to `CCN1/C(=C/C=C/c2sc3ccccc3[n+]2CC)Sc2ccccc21`, the inhibition in experiment [1] came out at 46%.

For the molecule `CC1(C)C(/C=C/C=C2/N(CCCc3ccccc3)c3ccc(Cl)cc3C2(C)C)=[N+](CCCc2ccccc2)c2ccc(Cl)cc21`, the inhibition in experiment [1] amounted to 100%. The IC50 in [4] amounted to 1.15 µM.

In the case of `CCN1/C(=C\C=C\C2=[N+](CC)c3ccccc3C2(C)C)C(C)(C)c2ccccc21`, the inhibition in experiment [1] stood at 4%; in experiment [2], 60.6%; in experiment [3], 42%.

For the molecule `CC1(C)C(/C=C/C=C2/N(CCCc3ccccc3)c3ccc4ccccc4c3C2(C)C)=[N+](CCCc2ccccc2)c2ccc3ccccc3c21`, the inhibition in experiment [1] is 100%. Also, the IC50 in experiment [4] stood at 0.61 µM; in experiment [6], 1.4 µM; in experiment [7], 1.74 µM.

As for `CCCC[N+]1=C(C)C(C)(C)c2ccccc21`, the inhibition entry in experiment [1], in experiment [2] and in experiment [3] was “inactive” each time.

On to `C(/C=C/c1sc2ccccc2[n+]1CCCc1ccccc1)=C1/Sc2ccccc2N1CCCc1ccccc1`, for which, in [1], the inhibition came to 76%.

Take `CCN1/C(=C/C=C/C2=[N+](CC)c3ccc4ccccc4c3C2(C)C)C(C)(C)c2c1ccc1ccccc21`: the inhibition in experiment [1] came to 27%.

Consider `CC1(C)C(/C=C/C(Cl)=C/C=C2/N(CCCc3ccccc3)c3ccc4ccccc4c3C2(C)C)=[N+](CCCc2ccccc2)c2ccc3ccccc3c21`, for which the inhibition in experiment [1] is 96.3%. Further, the IC50 in experiment [4] stood at 1.81 µM.
